Data published in ChEMBL document CHEMBL1136004, “Ethyl (3S,4aR,6S,8aR)-6-(4-ethoxycar- bonylimidazol-1-ylmethyl)decahydroiso-quinoline-3-carboxylic ester: a prodrug of a GluR5 kainate receptor antagonist active in two animal models of acute migraine” (J Med Chem, 2002).

What was measured:
Glutamate receptor 4 = Glutamate receptor 4 (Homo sapiens, UniProt P48058); test: Ability to displace binding of [3H]AMPA to recombinant human Ionotropic glutamate receptor AMPA 4
In short: (§1)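 Radioligand displacement with [3H]AMPA on membranes from HEK 293 cells expressing the cloned human AMPA receptor subunit. Ki (μM) reported as the mean ± SEM of at least three determinations.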

[1] = molecular target: T1, Glutamate receptor ionotropic, kainate 2 (Homo sapiens, UniProt Q13002); test: Ability to displace binding of [3H]KA to recombinant human KA receptor Ionotropic glutamate receptor ionotropic kainate 2 expressed in EK 293 cell membranes
T1 sequence (Q13002 whole entry): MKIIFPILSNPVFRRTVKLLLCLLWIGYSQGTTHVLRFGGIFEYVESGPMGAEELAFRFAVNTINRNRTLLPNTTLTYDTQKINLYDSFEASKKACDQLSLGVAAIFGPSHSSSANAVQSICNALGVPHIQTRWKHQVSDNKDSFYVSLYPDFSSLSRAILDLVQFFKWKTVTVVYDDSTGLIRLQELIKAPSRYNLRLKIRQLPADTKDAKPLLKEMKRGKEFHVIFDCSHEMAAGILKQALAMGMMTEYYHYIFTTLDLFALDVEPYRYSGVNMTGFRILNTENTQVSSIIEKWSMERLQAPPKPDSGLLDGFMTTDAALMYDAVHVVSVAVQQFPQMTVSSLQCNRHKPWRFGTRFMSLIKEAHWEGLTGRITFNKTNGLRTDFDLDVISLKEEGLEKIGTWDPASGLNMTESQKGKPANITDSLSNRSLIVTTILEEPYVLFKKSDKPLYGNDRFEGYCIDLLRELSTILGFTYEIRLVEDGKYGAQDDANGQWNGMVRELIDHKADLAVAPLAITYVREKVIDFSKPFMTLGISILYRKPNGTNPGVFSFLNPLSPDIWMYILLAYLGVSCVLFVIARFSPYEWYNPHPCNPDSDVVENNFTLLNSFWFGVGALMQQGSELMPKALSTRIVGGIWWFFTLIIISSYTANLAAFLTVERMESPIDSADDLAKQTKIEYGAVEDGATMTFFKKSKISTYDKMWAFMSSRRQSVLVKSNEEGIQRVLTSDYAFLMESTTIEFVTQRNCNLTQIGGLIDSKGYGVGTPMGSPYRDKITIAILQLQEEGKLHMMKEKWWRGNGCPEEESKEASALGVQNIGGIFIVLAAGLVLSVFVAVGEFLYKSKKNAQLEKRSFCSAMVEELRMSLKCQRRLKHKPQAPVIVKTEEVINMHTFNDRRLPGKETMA
In short: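 Displacement of [3H]KA binding on membranes from HEK 293 cells expressing the recombinant human kainate receptor subunit. Ki (μM) given as the mean ± SEM from at least three determinations.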

[2] = molecular target: Glutamate receptor ionotropic, kainate 3 (Homo sapiens) (UniProt Q13003); test: Ability to displace binding of [3H]KA to recombinant human KA receptor Ionotropic glutamate receptor ionotropic kainate 3
[3] = molecular target: T1, Glutamate receptor ionotropic, kainate 2; test: Ability to displace binding of [3H]KA to recombinant human KA receptor Ionotropic glutamate receptor ionotropic kainate 2
Glutamate receptor 1 = Glutamate receptor 1 (Homo sapiens, UniProt P42261); test: Ability to displace binding of [3H]AMPA to recombinant human Ionotropic glutamate receptor AMPA 1; in short: as §1
Glutamate receptor 1, sequence (P42261 whole entry): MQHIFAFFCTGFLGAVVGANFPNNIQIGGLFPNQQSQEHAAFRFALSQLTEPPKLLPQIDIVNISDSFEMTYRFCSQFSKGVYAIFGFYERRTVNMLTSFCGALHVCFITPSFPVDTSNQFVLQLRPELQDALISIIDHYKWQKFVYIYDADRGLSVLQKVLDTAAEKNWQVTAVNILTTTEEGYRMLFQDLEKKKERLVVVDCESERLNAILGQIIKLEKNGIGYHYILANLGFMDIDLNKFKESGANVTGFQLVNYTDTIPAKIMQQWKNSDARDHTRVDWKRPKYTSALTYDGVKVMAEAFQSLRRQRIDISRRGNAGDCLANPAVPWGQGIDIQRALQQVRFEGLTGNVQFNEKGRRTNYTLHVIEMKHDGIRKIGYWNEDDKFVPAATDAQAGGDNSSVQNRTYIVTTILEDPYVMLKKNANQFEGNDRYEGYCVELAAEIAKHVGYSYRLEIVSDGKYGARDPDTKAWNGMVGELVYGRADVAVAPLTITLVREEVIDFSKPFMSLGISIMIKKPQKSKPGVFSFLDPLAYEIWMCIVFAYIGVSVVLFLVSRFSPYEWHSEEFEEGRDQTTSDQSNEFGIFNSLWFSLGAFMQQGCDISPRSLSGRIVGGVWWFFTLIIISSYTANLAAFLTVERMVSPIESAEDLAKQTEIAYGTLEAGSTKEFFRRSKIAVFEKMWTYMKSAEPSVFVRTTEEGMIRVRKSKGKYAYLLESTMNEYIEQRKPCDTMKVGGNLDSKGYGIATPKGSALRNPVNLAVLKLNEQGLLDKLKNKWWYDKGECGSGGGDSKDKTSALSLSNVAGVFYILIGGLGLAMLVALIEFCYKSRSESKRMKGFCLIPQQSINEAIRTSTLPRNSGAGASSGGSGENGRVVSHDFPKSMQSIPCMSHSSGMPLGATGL

[4] = molecular target: Glutamate receptor ionotropic, kainate 1 (Homo sapiens) (UniProt P39086); test: Ability to displace binding of [3H]KA to recombinant human Ionotropic glutamate receptor ionotropic kainate 1
Glutamate receptor 3 = Glutamate receptor 3 (Homo sapiens, UniProt P42263); test: Ability to displace binding of [3H]AMPA to recombinant human Ionotropic glutamate receptor AMPA 3; in short: as §1
Glutamate receptor 3, sequence (P42263 whole entry): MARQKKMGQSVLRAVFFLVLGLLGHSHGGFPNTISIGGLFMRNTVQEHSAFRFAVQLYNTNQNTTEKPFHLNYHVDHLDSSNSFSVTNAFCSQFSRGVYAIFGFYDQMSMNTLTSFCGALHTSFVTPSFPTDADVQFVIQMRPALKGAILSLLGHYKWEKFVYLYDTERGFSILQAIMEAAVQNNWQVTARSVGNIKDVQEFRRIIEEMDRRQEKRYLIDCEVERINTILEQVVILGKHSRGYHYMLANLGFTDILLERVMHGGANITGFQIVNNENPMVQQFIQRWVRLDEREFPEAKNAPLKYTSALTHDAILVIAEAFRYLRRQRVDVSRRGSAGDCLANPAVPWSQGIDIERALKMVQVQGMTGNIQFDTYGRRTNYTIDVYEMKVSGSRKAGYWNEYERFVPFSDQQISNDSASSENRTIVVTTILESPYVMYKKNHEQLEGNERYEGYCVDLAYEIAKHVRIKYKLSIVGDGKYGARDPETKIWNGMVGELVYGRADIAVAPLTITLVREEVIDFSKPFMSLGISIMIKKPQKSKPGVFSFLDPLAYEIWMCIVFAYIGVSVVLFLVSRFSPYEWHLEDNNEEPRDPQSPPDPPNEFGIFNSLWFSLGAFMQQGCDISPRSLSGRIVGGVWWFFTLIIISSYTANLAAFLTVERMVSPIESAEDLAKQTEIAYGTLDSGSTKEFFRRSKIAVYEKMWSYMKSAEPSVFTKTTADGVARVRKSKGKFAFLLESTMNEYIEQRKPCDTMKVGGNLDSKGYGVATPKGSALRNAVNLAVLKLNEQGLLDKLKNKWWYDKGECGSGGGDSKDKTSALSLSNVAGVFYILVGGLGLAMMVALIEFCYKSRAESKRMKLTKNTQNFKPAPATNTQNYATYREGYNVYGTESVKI

[5] = Compound was administered orally 1 h prior to trigeminal stimulation and was evaluated for the decrease extravasation
Glutamate receptor 2 = Glutamate receptor 2 (Homo sapiens, UniProt P42262); test: Ability to displace binding of [3H]AMPA to recombinant human Ionotropic glutamate receptor AMPA 2
Glutamate receptor 2, sequence (P42262 whole entry): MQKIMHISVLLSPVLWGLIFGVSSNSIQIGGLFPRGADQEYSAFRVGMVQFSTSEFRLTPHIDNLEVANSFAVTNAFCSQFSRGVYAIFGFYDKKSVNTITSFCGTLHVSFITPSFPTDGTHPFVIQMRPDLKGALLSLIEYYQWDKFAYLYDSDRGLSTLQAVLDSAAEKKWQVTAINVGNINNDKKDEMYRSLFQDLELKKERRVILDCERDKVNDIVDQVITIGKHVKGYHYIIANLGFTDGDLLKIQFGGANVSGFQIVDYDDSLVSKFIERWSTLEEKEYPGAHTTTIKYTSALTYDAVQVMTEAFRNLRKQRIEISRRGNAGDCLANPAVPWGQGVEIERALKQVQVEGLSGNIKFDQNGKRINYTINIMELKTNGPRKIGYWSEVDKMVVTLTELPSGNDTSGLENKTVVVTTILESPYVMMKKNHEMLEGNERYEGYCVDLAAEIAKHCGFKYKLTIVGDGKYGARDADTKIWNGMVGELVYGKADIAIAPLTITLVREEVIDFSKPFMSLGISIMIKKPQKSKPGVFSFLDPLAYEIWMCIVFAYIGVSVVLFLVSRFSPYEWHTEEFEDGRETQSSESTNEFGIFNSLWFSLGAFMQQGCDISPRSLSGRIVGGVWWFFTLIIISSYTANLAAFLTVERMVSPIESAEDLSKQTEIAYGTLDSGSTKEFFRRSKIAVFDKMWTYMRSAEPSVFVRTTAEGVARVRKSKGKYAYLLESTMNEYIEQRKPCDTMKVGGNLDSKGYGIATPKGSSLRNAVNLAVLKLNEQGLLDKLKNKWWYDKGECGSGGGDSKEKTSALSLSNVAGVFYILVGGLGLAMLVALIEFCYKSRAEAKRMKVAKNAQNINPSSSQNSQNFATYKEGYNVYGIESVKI

Glutamate receptor 4, sequence (P48058 whole entry): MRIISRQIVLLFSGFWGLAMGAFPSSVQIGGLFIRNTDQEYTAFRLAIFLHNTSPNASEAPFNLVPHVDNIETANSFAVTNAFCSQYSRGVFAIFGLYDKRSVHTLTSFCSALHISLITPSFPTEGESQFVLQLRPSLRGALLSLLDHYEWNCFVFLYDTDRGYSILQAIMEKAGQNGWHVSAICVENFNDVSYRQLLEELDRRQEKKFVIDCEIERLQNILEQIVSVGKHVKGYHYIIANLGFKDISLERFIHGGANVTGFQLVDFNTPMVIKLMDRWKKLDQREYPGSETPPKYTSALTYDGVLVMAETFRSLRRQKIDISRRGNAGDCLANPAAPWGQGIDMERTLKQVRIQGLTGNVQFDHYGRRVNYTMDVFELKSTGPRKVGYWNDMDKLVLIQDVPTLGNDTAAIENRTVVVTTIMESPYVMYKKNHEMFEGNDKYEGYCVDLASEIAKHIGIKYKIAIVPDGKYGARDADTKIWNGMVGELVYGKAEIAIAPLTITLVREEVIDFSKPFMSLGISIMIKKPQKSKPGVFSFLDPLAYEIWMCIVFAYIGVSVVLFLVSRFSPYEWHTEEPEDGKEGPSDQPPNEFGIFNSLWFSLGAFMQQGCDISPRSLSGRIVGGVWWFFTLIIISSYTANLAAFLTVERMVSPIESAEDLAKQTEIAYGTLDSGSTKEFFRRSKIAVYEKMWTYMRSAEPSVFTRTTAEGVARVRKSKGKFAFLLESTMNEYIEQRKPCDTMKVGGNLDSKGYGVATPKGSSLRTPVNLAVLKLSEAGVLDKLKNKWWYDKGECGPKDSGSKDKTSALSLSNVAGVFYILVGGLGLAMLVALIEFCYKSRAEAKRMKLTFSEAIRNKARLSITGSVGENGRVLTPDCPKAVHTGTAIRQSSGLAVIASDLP

Ki (Glutamate receptor 1) [µM] | Ki (Glutamate receptor 2) [µM] | Structure (SMILES) | Ki (Glutamate receptor 4) [µM] | Ki [1] [µM] | Ki [2] [µM] | Ki [3] [µM] | Ki [4] [µM] | Ki (Glutamate receptor 3) [µM] | ID50 [5] [µg/kg]
– | – | CN(C)CCc1c[nH]c2ccc(Cn3cncn3)cc12 [RIZATRIPTAN] | – | – | – | – | – | – | 8
134 | 117 | O=C(O)c1cn(C[C@H]2CC[C@H]3CN[C@H](C(=O)O)C[C@H]3C2)cn1 | 262 | 236 | 48.5 | > 1000 | 0.156 | 247 | –
1.6 | – | NS(=O)(=O)c1cccc2c1c([N+](=O)[O-])cc1nc(O)c(O)nc12 [NBQX] | – | – | – | – | – | – | –

Structure (SMILES) | Ki (Glutamate receptor 1) [µM] | Ki (Glutamate receptor 2) [µM] | Ki (Glutamate receptor 4) [µM] | Ki [1] [µM] | Ki [2] [µM] | Ki [3] [µM] | Ki [4] [µM] | Ki (Glutamate receptor 3) [µM] | ID50 [5] [µg/kg]
O=C(O)[C@@H]1C[C@H]2C[C@@H](CCc3nn[nH]n3)CC[C@H]2CN1 [TEZAMPANEL ANHYDROUS] | 9.2 | – | 50 | > 100 | > 100 | > 100 | 4.2 | 32 | –
